According to PubChem BioAssay:
The source made the active and inactive calls.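 Rule for the calls, unless noted: active = current rise at least 3 SD above the untreated control mean in each of two repeat wells; inactive = the rest.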

Legend:
[1] = molecular target: Potassium voltage-gated channel subfamily KQT member 1 (Homo sapiens) (UniProt P51787); assay: KCNQ1 activators by electrophysiology – IonWorks patch clamp, KCNQ1-CHO cells, orthogonal assay for KCNQ1 potentiator project, confirmation (AID 493184); conditions: automated patch clamp current, at 10 µM
Chain of Potassium voltage-gated channel subfamily KQT member 1 (Homo sapiens) (P51787 whole entry, looked up): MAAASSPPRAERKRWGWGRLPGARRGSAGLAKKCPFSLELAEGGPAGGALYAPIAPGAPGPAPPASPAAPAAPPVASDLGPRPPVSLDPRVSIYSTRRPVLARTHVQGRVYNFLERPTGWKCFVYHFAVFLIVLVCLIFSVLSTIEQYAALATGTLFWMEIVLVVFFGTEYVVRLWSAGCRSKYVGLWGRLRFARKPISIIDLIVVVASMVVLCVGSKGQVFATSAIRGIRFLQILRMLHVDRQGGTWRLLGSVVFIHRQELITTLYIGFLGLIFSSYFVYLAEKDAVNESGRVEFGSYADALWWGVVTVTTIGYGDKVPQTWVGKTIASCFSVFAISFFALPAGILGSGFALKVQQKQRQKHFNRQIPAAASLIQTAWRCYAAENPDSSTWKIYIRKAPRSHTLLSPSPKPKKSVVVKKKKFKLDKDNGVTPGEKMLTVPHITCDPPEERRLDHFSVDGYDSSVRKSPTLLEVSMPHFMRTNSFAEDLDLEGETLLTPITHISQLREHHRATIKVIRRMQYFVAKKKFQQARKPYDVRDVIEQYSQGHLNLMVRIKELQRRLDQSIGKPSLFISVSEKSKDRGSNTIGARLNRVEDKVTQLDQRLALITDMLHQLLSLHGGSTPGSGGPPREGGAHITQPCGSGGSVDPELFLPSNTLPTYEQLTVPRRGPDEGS
How it was run: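 Assay system – CHO cells carrying KCNQ1 · Medium – pH 7.4 external bath · Probe or stimulus – depolarizing pulse to +40 mV from -90 mV · Compound dosing – one dose, 10 µM final · Measured by – automated perforated-patch electrophysiology · Measure – % potentiation of steady-state current relative to pre-compound · Repeats – two replicates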

[2] = molecular target: Potassium voltage-gated channel subfamily E member 1 (Homo sapiens) + Potassium voltage-gated channel subfamily KQT member 1 (Homo sapiens) (UniProt P15382+P51787); assay: KCNQ1-E1 channel activation – thallium flux, CHO-K1 KCNQ1/E1 cells, selectivity assay for KCNQ1 potentiator project, confirmation (AID 493186;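 active = mean duplicate activation above the buffer control mean plus 5 SD of those controls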); conditions: FluxOR thallium flux, at 10 µM
Chain of Potassium voltage-gated channel subfamily E member 1 (Homo sapiens) + Potassium voltage-gated channel subfamily KQT member 1 (Homo sapiens) (P51787 whole entry, looked up): as the sequence (P51787 whole entry, looked up) above
How it was run: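 Assay system: CHO-K1 cells with KCNQ1/E1 | Dosing: Single compound concentration per well | Incubation: Dye 90 min, compound 20 min, room temperature | Measured by: FluxOR Tl+ flux fluorescence, kinetic read | Controls: Buffer low control, R-L3 high control | Replicates: Duplicate wells per compound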

Structure (SMILES)	outcome [1]	outcome [2]
CC(=O)C1=C(S(=O)(=O)c2ccc(C)cc2)CS(=O)(=O)C1	inactive	–
COc1cc(NS(=O)(=O)c2ccc3ccccc3c2)c2ncccc2c1	inactive	inactive
CC(C1CC2CCC1C2)n1c(-c2cccs2)n[nH]c1=S (stereo unspecified)	inactive	inactive
Cc1nc2c3cc(Cl)ccc3n(CCN3CCCCC3)c2s1	inactive	–
CN(C)CC(CCC(CN(C)C)C(O)(c1ccccc1)c1ccccc1)C(O)(c1ccccc1)c1ccccc1 (stereo unspecified)	inactive	inactive
Cc1cc(C)cc(N/C(N)=N/c2nc(C)cc(C)n2)c1	inactive	inactive
Cc1cccc(/C=N/NC(=O)c2cc(Br)ccc2O)n1	inactive	–
